Results reported in ChEMBL document CHEMBL2169806, “Design, synthesis, and pharmacological evaluation of N-acylhydrazones and novel conformationally constrained compounds as selective and potent orally active phosphodiesterase-4 inhibitors” (J Med Chem, 2012).

How the values were obtained:
[1] = species on record: Bos taurus; assay: Inhibition of bovine PDE4 using [3H]cAMP as substrate at 10 uM
Outline: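 Enzyme was PDE4 isolated from the media layer of bovine aorta, run in the two-step activity assay at 1 μM cAMP.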

[2] = test system: Mus musculus; assay: Antiinflammatory activity in A/J mouse lung assessed as inhibition of LPS-induced TNFalpha production at 100 umol/kg, po administered 1 hr prior to LPS-challenge measured after 18 hrs relative to vehicle-treated control; type: functional
[3] = test system: PBMC; assay: Antiinflammatory activity in human PBMC assessed as inhibition of LPS-induced TNFalpha production after 24 hrs by ELISA; type: functional, cell-based
[4] = test system: Mus musculus; assay: Antiinflammatory activity in A/J mouse assessed as inhibition of LPS-induced airway resistance provoked by methacholine at 100 umol/kg, po administered 1 hr prior to LPS-challenge measured after 18 hrs relative to vehicle-treated control; type: functional
[5] = test system: Mus musculus; assay: Antiinflammatory activity in A/J mouse lung assessed as inhibition of LPS-induced IL6 production at 100 umol/kg, po administered 1 hr prior to LPS-challenge measured after 18 hrs relative to vehicle-treated control; type: functional
[6] = Inhibition of bovine PDE4 using [3H]cAMP as substrate; parameters: species or system Bos taurus
[7] = test system: Mus musculus; assay: Antiinflammatory activity in A/J mouse assessed as inhibition of LPS-induced airway elastance provoked by methacholine at 100 umol/kg, po administered 1 hr prior to LPS-challenge measured after 18 hrs relative to vehicle-treated control; type: functional
[8] = test system: Mus musculus; assay: Antiinflammatory activity in A/J mouse assessed as inhibition of leukocyte accumulation in bronchoalveolar space at 100 umol/kg, po administered 1 hr prior to LPS-challenge measured after 18 hrs relative to vehicle-treated control; type: functional; details: Lung
[9] = test system: Mus musculus; assay: Antiinflammatory activity in A/J mouse assessed as inhibition of neutrophil accumulation in bronchoalveolar space at 100 umol/kg, po administered 1 hr prior to LPS-challenge measured after 18 hrs relative to vehicle-treated control; type: functional; details: Lung
[10] = Inhibition of PDE6 at 10 uM
[11] = Inhibition of bovine PDE3 using [3H]cAMP as substrate; parameters: species or system Bos taurus
[12] = species on record: Bos taurus; assay: Inhibition of bovine PDE1 using [3H]cAMP as substrate at 10 uM
[13] = biological target: T1, cGMP-dependent 3',5'-cyclic phosphodiesterase (Homo sapiens, UniProt O00408); assay: Inhibition of human PDE2 using [3H]cAMP as substrate at 10 uM
T1 sequence (O00408 whole entry): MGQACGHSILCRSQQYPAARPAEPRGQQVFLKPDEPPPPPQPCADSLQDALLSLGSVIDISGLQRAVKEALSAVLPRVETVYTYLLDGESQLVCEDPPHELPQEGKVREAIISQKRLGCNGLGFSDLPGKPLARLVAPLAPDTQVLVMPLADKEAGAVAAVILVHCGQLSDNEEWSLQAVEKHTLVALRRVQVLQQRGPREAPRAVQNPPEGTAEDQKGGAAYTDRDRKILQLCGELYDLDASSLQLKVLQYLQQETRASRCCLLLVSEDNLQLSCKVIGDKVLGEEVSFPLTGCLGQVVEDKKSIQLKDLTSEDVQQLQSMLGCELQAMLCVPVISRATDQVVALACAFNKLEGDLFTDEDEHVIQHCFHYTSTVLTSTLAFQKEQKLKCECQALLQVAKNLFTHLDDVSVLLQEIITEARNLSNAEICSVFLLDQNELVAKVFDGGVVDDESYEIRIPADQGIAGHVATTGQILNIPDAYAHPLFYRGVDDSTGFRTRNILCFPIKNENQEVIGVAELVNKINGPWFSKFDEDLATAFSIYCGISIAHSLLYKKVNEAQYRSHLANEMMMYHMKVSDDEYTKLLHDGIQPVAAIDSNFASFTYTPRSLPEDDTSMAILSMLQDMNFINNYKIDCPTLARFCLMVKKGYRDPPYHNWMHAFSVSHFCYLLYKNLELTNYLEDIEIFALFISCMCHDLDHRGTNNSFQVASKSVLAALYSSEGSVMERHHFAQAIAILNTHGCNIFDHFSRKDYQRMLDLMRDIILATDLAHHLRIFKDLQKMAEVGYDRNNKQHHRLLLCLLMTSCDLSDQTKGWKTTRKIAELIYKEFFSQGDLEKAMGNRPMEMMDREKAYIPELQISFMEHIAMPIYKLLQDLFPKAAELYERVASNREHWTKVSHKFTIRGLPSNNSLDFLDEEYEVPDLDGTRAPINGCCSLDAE

[14] = species on record: Bos taurus; assay: Inhibition of bovine PDE5 using […] as substrate at 10 uM
[15] = test system: PBMC; assay: Antiinflammatory activity in human PBMC assessed as inhibition of LPS-induced TNFalpha production at 10 uM after 24 hrs by ELISA relative to control; type: functional
[16] = biological target: 3',5'-cyclic-AMP phosphodiesterase 4B (Homo sapiens, UniProt Q07343); assay: Inhibition of human recombinant PDE4B
3',5'-cyclic-AMP phosphodiesterase 4B, sequence (Q07343 whole entry): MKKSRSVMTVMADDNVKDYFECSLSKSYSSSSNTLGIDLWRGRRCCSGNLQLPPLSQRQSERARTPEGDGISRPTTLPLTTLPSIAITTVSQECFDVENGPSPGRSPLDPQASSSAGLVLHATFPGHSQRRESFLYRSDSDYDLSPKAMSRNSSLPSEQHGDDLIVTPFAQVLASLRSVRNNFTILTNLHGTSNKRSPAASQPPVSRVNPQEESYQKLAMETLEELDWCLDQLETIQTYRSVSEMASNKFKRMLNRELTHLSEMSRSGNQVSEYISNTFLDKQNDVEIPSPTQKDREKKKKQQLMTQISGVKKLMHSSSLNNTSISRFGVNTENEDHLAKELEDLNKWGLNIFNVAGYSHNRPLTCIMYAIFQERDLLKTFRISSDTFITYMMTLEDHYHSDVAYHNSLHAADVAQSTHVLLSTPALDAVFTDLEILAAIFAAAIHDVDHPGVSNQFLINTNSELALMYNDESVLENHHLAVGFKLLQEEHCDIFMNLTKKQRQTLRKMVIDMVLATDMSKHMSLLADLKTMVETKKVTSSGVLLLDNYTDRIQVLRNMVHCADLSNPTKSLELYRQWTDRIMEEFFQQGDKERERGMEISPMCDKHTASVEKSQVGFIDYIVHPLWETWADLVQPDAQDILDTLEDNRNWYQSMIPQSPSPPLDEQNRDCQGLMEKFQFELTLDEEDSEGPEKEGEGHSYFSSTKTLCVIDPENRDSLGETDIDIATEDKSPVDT

[17] = biological target: 3',5'-cyclic-AMP phosphodiesterase 4C (Homo sapiens, UniProt Q08493); assay: Inhibition of human recombinant PDE4C
3',5'-cyclic-AMP phosphodiesterase 4C, sequence (Q08493 whole entry): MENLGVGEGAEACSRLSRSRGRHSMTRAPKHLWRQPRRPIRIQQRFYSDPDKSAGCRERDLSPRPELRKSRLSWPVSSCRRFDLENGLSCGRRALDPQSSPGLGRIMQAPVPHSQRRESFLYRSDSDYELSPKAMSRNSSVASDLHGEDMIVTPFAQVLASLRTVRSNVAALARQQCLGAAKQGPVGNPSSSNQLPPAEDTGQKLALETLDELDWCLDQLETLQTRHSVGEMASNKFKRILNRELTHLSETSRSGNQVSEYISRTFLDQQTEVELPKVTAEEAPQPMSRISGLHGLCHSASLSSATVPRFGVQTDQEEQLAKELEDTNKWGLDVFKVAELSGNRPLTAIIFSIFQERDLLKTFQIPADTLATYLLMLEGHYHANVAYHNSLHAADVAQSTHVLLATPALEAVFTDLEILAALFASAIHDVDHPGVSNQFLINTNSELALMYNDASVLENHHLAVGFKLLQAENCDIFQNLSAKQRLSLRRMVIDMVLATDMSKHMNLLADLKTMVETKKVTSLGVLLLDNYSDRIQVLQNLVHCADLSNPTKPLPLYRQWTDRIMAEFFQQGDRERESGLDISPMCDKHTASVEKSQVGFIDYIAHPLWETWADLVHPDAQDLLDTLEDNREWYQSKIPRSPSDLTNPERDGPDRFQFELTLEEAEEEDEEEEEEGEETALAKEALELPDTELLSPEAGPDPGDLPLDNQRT

[18] = biological target: 3',5'-cyclic-AMP phosphodiesterase 4A (Homo sapiens, UniProt P27815); assay: Inhibition of human recombinant PDE4A
3',5'-cyclic-AMP phosphodiesterase 4A, sequence (P27815 whole entry): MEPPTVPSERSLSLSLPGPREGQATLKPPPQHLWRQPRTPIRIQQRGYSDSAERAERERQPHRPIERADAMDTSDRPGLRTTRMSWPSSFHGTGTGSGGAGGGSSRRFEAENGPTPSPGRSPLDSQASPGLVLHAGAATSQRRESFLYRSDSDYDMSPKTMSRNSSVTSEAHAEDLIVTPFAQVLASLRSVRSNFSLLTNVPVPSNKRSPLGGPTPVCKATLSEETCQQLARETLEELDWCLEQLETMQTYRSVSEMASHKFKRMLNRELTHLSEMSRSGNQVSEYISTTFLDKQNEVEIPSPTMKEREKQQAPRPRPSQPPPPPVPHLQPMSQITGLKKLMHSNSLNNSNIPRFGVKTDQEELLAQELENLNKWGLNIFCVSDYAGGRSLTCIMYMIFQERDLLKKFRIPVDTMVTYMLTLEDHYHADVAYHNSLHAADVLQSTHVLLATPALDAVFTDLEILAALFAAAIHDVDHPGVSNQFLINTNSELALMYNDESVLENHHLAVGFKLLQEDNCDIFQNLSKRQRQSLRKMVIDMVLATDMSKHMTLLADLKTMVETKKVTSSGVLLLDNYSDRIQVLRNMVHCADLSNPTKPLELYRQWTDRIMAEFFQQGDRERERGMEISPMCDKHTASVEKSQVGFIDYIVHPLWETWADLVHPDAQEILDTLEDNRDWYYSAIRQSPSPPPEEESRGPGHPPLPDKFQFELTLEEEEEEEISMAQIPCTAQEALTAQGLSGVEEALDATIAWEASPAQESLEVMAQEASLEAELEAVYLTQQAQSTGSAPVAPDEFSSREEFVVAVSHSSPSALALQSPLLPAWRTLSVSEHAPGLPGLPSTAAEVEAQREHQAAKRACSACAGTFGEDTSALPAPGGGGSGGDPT

[19] = biological target: 3',5'-cyclic-AMP phosphodiesterase 4D (Homo sapiens, UniProt Q08499); assay: Inhibition of human recombinant PDE4D
3',5'-cyclic-AMP phosphodiesterase 4D, sequence (Q08499 whole entry): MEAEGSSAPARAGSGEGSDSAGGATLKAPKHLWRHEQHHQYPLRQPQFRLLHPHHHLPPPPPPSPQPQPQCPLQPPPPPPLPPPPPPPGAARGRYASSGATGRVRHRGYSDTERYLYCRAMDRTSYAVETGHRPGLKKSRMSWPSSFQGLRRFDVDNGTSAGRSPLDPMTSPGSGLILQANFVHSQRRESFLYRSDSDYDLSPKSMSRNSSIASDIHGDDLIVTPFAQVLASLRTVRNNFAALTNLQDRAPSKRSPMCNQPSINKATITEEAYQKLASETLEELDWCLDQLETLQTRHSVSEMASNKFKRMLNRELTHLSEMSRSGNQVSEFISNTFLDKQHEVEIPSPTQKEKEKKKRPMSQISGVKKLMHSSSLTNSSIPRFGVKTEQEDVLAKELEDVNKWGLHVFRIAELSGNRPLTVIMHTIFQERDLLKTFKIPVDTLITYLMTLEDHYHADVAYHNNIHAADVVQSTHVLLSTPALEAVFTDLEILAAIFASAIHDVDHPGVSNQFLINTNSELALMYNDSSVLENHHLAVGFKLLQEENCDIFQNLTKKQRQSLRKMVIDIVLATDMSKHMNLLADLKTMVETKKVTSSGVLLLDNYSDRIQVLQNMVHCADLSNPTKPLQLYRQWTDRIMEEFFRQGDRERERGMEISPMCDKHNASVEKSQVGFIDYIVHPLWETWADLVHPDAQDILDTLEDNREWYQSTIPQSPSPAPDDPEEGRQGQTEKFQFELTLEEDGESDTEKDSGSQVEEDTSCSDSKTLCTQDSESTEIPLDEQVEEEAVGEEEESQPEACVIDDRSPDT

[20] = test system: Mus musculus; assay: Proemetic activity in A/J mouse assessed as reversal of xylazine/katamine-induced anesthesia at 30 to 200 umol/kg, sc administered 30 mins prior xylazine/ketamine-administration; type: ADME, organism-based; details: in vivo, 0.5 h
[21] = Inhibition of bovine PDE5 using […] as substrate; parameters: species or system Bos taurus
[22] = biological target: T1, cGMP-dependent 3',5'-cyclic phosphodiesterase; assay: Inhibition of human PDE2 using [3H]cAMP as substrate

`COc1ccc(/C=N/N(C)c2ncnc3ccccc23)cc1OC` gave an inhibition [1] of 98%, an inhibition in vivo at 100 µmol/kg [2] of 70% and an EC50 [3] of 1300 nM. It also gave an inhibition in vivo at 100 µmol/kg [4] of 82%, an inhibition in vivo at 100 µmol/kg [5] of 86% and an IC50 [6] of 190 nM. The inhibition in vivo at 100 µmol/kg [7] was 66%, the inhibition in vivo at 100 µmol/kg [8] was 47% and the inhibition in vivo at 100 µmol/kg [9] was 49%.

`COc1ccc(C(=O)N/N=C/c2ccc(O)cc2)cc1OC` gave an inhibition [1] of 1.5%.

Work on `COc1ccc(/C=N/N(C)C(=O)c2ccc(Cl)cc2)cc1OC` yielded an inhibition [10] of 34%, an IC50 [11] of 6700 nM and an inhibition [12] of 17.7%. For the same compound, the inhibition [13] was 26.6%, the inhibition [14] was 27.5% and the inhibition [1] was 97%. It also gave an inhibition in vivo at 100 µmol/kg [2] of 54%, an inhibition at 10 µM [15] of 88% and an EC50 [3] of 1030 nM. It also gave an inhibition in vivo at 100 µmol/kg [4] of 33%, an inhibition in vivo at 100 µmol/kg [5] of 59% and an IC50 [6] of 150 nM. It also gave an inhibition in vivo at 100 µmol/kg [7] of 72%, an inhibition in vivo at 100 µmol/kg [8] of 69% and an inhibition in vivo at 100 µmol/kg [9] of 54%.

Work on `COc1ccc(C(=O)N(C)/N=C/c2ccc(Cl)cc2)cc1OC` yielded an inhibition [1] of 40.4%.

With `COc1ccc(C(=O)N/N=C/c2ccccc2)cc1OC` the inhibition [1] was 5.8%.

Work on `COc1ccc(/C=N/NC(=O)c2ccc(O)cc2)cc1OC` yielded an inhibition [1] of 13.6%.

`COc1ccc(C(=O)N(C)/N=C/c2ccccc2)cc1OC` showed an inhibition [1] of 22.8%.

`COc1ccc(-c2nn(C(=O)c3ccccc3)c3ccccc23)cc1OC` gave an inhibition [1] of 81.2% and an IC50 [6] of 4100 nM.

For `COc1ccc(/C=N/N(C)C(=O)c2ccc(OC)c(OC)c2)cc1`, the inhibition [1] was 45.8%.

`Clc1ncnc2ccccc12` gave an IC50 [16] of 231 nM, an IC50 [17] of 3690 nM and an IC50 [18] of 162 nM. It also gave an IC50 [19] of 622 nM.

With `COc1ccc(C(=O)N(C)/N=C/c2ccc(OC)c(OC)c2)cc1` the inhibition [10] was 35.2%, the Activity [20] was “Non-toxic” and the IC50 [11] was 6700 nM. It also gave an inhibition [12] of 25.1%, an inhibition [13] of 35.5% and an IC50 [16] of 53 nM. The inhibition [1] was 98.3%, the IC50 [17] was 505 nM and the IC50 [21] was 150 nM. The inhibition in vivo at 100 µmol/kg [2] was 51%, the inhibition at 10 µM [15] was 84% and the EC50 [3] was 1450 nM. It also gave an inhibition in vivo at 100 µmol/kg [4] of 61%, an inhibition in vivo at 100 µmol/kg [5] of 45% and an IC50 [6] of 105 nM. For the same compound, the inhibition in vivo at 100 µmol/kg [7] was 62%, the inhibition in vivo at 100 µmol/kg [8] was 81% and the inhibition in vivo at 100 µmol/kg [9] was 68%. It also gave an IC50 [18] of 159 nM and an IC50 [19] of 74 nM.

With `COc1ccc(/C=N/NC(=O)c2ccc3c(c2)OCO3)cc1OC` the inhibition [1] was 16%.

`COc1ccc(C(=O)N/N=C/c2ccc(Cl)cc2)cc1OC` showed an inhibition [1] of 6.4%.

In the case of `COc1ccc(/C=N/N(C)C(=O)c2ccccc2OC)cc1OC`, the inhibition [10] is reported as 11%, the IC50 [11] is reported as 6200 nM and the inhibition [12] is reported as 11%. The inhibition [14] was 13.9%, the inhibition [1] was 97.8% and the inhibition in vivo at 100 µmol/kg [2] was 100%. It also gave an IC50 [22] of 16800 nM, an inhibition at 10 µM [15] of 80% and an EC50 [3] of 1590 nM. For the same compound, the inhibition in vivo at 100 µmol/kg [4] was 61%, the inhibition in vivo at 100 µmol/kg [5] was 99% and the IC50 [6] was 210 nM. The inhibition in vivo at 100 µmol/kg [7] was 59%, the inhibition in vivo at 100 µmol/kg [8] was 52% and the inhibition in vivo at 100 µmol/kg [9] was 53%.

With `COc1ccc(C(=O)N(C)/N=C/c2ccc(O)cc2)cc1OC` the inhibition [1] was 27%.

`COc1ccc(C2=NNC(=O)c3ccccc3C2)cc1OC` showed an inhibition [1] of 78.8%, an inhibition at 10 µM [15] of 14% and an IC50 [6] of 5200 nM.
